# Tested on: U2OS
# Assay: Multiplex assay against U2OS
# Type: toxicity, cell-based
# Conditions: human
# In short: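 At seeding, live cells were stained with Hoechst33342, BioTracker Green Microtubule Cytoskeleton Dye, MitoTracker Red and Annexin V Alexa Fluor 680. After compound addition they were imaged on a CQ1 microscope at 37°C and 5% CO2, and CellPathfinder machine-learning gating sorted them into Hoechst high-intensity objects or normal cells, with normal cells further split into healthy, pyknosed or fragmented nuclei and pyknosed cells into mitotic or apoptotic. Tubulin, mitochondrial-mass and membrane-permeability phenotypes are given as per cents of cells with healthy nuclei.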
# [1] = 12 h, 1 µM, compound concentration 1 uM, replicate 1
# [2] = 12 h, 1 µM, compound concentration 1 uM, replicate 2
# [3] = 12 h, 10 µM, compound concentration 10 uM, replicate 1
# [4] = 12 h, 10 µM, compound concentration 10 uM, replicate 2
# [5] = 24 h, 1 µM, compound concentration 1 uM, replicate 1
# [6] = 24 h, 1 µM, compound concentration 1 uM, replicate 2
# [7] = 24 h, 10 µM, compound concentration 10 uM, replicate 1
# [8] = 24 h, 10 µM, compound concentration 10 uM, replicate 2
# [9] = 48 h, 1 µM, compound concentration 1 uM, replicate 1
# [10] = 48 h, 1 µM, compound concentration 1 uM, replicate 2
# [11] = 48 h, 10 µM, compound concentration 10 uM, replicate 1
# [12] = 48 h, 10 µM, compound concentration 10 uM, replicate 2
smiles,measurement,setting,value
CN1CCN2c3ncccc3Cc3ccccc3C2C1 (stereo not drawn) [MIRTAZAPINE],Population Apoptotic (%),[1],82%
same,Population Fragmented Nuclei (%),[1],21%
same,Population Healthy Nuclei (%),[1],67%
same,Population Hoechst High Intensity Objects (%),[1],1%
same,Population Membrane Permeable-Phenotype (%),[1],3%
same,Population Mitochondria Different-Phenotype (%),[1],1%
same,Population Mitotic Cells (%),[1],17%
same,Population Normal (%),[1],99%
same,Population Pyknosed Nuclei (%),[1],11%
same,Population Tubulin-Different-Phenotype (%),[1],2%
same,Total Cell Count,[1],301
same,Population Apoptotic (%),[2],100%
same,Population Healthy Nuclei (%),[2],72%
same,Population Membrane Permeable-Phenotype (%),[2],5%
same,Population Mitochondria Different-Phenotype (%),[2],6%
same,Population Mitotic Cells (%),[2],0%
same,Population Normal (%),[2],98%
same,Population Pyknosed Nuclei (%),[2],6%
same,Population Tubulin-Different-Phenotype (%),[2],3%
same,Total Cell Count,[2],81
same,Population Apoptotic (%),[3],73%
same,Population Fragmented Nuclei (%),[3],19%
same,Population Healthy Nuclei (%),[3],71%
same,Population Hoechst High Intensity Objects (%),[3],3%
same,Population Membrane Permeable-Phenotype (%),[3],6%
same,Population Mitochondria Different-Phenotype (%),[3],5%
same,Population Mitotic Cells (%),[3],26%
same,Population Normal (%),[3],96%
same,Population Pyknosed Nuclei (%),[3],8%
same,Population Tubulin-Different-Phenotype (%),[3],6%
same,Total Cell Count,[3],266
same,Population Apoptotic (%),[4],66%
same,Population Fragmented Nuclei (%),[4],13%
same,Population Healthy Nuclei (%),[4],82%
same,Population Membrane Permeable-Phenotype (%),[4],3%
same,Population Mitochondria Different-Phenotype (%),[4],4%
same,Population Mitotic Cells (%),[4],33%
same,Population Pyknosed Nuclei (%),[4],3%
same,Population Tubulin-Different-Phenotype (%),[4],0%
same,Total Cell Count,[4],83
same,Population Apoptotic (%),[5],85%
same,Population Fragmented Nuclei (%),[5],15%
same,Population Healthy Nuclei (%),[5],76%
same,Population Hoechst High Intensity Objects (%),[5],2%
same,Population Membrane Permeable-Phenotype (%),[5],5%
same,Population Mitochondria Different-Phenotype (%),[5],3%
same,Population Mitotic Cells (%),[5],14%
same,Population Normal (%),[5],97%
same,Population Pyknosed Nuclei (%),[5],8%
same,Population Tubulin-Different-Phenotype (%),[5],2%
same,Total Cell Count,[5],340
same,Population Apoptotic (%),[6],100%
same,Population Fragmented Nuclei (%),[6],26%
same,Population Healthy Nuclei (%),[6],63%
same,Population Hoechst High Intensity Objects (%),[6],3%
same,Population Membrane Permeable-Phenotype (%),[6],3%
same,Population Mitotic Cells (%),[6],0%
same,Population Normal (%),[6],96%
same,Population Pyknosed Nuclei (%),[6],10%
same,Population Tubulin-Different-Phenotype (%),[6],4%
same,Total Cell Count,[6],99
same,Population Apoptotic (%),[7],89%
same,Population Fragmented Nuclei (%),[7],18%
same,Population Healthy Nuclei (%),[7],71%
same,Population Hoechst High Intensity Objects (%),[7],2%
same,Population Membrane Permeable-Phenotype (%),[7],4%
same,Population Mitochondria Different-Phenotype (%),[7],2%
same,Population Mitotic Cells (%),[7],10%
same,Population Normal (%),[7],97%
same,Population Pyknosed Nuclei (%),[7],9%
same,Population Tubulin-Different-Phenotype (%),[7],0%
same,Total Cell Count,[7],314
same,Population Apoptotic (%),[8],83%
same,Population Fragmented Nuclei (%),[8],9%
same,Population Healthy Nuclei (%),[8],85%
same,Population Hoechst High Intensity Objects (%),[8],0%
same,Population Membrane Permeable-Phenotype (%),[8],5%
same,Population Mitotic Cells (%),[8],16%
same,Population Normal (%),[8],99%
same,Population Pyknosed Nuclei (%),[8],5%
same,Population Tubulin-Different-Phenotype (%),[8],5%
same,Total Cell Count,[8],108
same,Population Apoptotic (%),[9],83%
same,Population Fragmented Nuclei (%),[9],12%
same,Population Healthy Nuclei (%),[9],76%
same,Population Hoechst High Intensity Objects (%),[9],2%
same,Population Membrane Permeable-Phenotype (%),[9],4%
same,Population Mitochondria Different-Phenotype (%),[9],2%
same,Population Mitotic Cells (%),[9],16%
same,Population Normal (%),[9],97%
same,Population Pyknosed Nuclei (%),[9],10%
same,Population Tubulin-Different-Phenotype (%),[9],3%
same,Total Cell Count,[9],479
same,Population Apoptotic (%),[10],92%
same,Population Fragmented Nuclei (%),[10],20%
same,Population Healthy Nuclei (%),[10],68%
same,Population Hoechst High Intensity Objects (%),[10],4%
same,Population Membrane Permeable-Phenotype (%),[10],8%
same,Population Mitochondria Different-Phenotype (%),[10],4%
same,Population Mitotic Cells (%),[10],7%
same,Population Normal (%),[10],95%
same,Population Pyknosed Nuclei (%),[10],11%
same,Population Tubulin-Different-Phenotype (%),[10],1%
same,Total Cell Count,[10],132
same,Population Apoptotic (%),[11],95%
same,Population Fragmented Nuclei (%),[11],15%
same,Population Healthy Nuclei (%),[11],75%
same,Population Hoechst High Intensity Objects (%),[11],2%
same,Population Membrane Permeable-Phenotype (%),[11],7%
same,Population Mitochondria Different-Phenotype (%),[11],4%
same,Population Mitotic Cells (%),[11],5%
same,Population Normal (%),[11],97%
same,Population Pyknosed Nuclei (%),[11],9%
same,Population Tubulin-Different-Phenotype (%),[11],5%
same,Total Cell Count,[11],435
same,Population Apoptotic (%),[12],100%
same,Population Fragmented Nuclei (%),[12],12%
same,Population Healthy Nuclei (%),[12],78%
same,Population Membrane Permeable-Phenotype (%),[12],3%
same,Population Mitochondria Different-Phenotype (%),[12],3%
same,Population Mitotic Cells (%),[12],0%
same,Population Tubulin-Different-Phenotype (%),[12],3%
same,Total Cell Count,[12],170

# Source: ChEMBL document CHEMBL5058577, “EUbOPEN Chemogenomics Library 2 (Multiplex)” (2022)
